Assay results: ChEMBL document CHEMBL1123485, “A lymphotropic prodrug of L-dopa: synthesis, pharmacological properties, and pharmacokinetic behavior of 1,3-dihexadecanoyl-2-[(S)-2-amino-3-(3,4-dihydroxyphenyl)prop anoyl] propane-1,2,3-triol” (J Med Chem, 1986)
Values joined by “and” are separate entries in the source; they are usually repeats but may differ in a detail not shown here. Equal entries are not always repeated.

What was measured:
[1] = system: Mus musculus; assay: Peak plasma concentration expresses the ability of compound for the release of dopamine in the plasma of mouse after oral administration of […]; type: ADME, organism-based; parameters: route oral; conditions: in vivo
How it was run: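 Male NMRI mice (20–25 g), five per time point and compound, received 0.5 mmol/kg orally. They were decapitated at 10, 20 and 30 min and 1–6 h. Blood was collected, deproteinized with perchloric acid and assayed for L-Dopa and dopamine by HPLC with fluorometric detection. Cmax is given in nmol/mL and tmax in min.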

[2] = Time of maximum L-Dopa plasma concentration was measured in monkey ofter oral administration of the compound; type: ADME, organism-based; conditions: simiiformes, in vivo
How it was run: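 A single male Cynomolgus monkey (2.7 kg) was fasted 12 h and given 0.5 mmol/kg orally. Blood was drawn from the femoral vein, and plasma L-Dopa and dopamine were assayed by HPLC with fluorometric detection. Cmax is the peak plasma concentration (nmol/mL); tmax is the time of that peak (min).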

[3] = system: Rattus norvegicus; assay: Time of maximum L-Dopa plasma concentration was measured in rat ofter oral administration of the compound; type: ADME, organism-based; conditions: in vivo
How it was run: (§1)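 Overnight-fasted male Wistar rats (230–250 g), five per compound, received 0.5 mmol/kg orally. Tail-vessel blood was sampled at 10, 20 and 30 min and 1–6 h. Plasma was deproteinized with perchloric acid and centrifuged, then L-Dopa and dopamine were measured by reversed-phase HPLC with fluorometric detection, quantified by peak area. Cmax (nmol/mL) and tmax (min) were taken from the mean curves.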

[4] = system: Rattus norvegicus; assay: Time of maximum dopamine plasma concentration was measured in rat ofter oral administration of the compound; type: ADME, organism-based; conditions: in vivo; how it was run: as §1
[5] = Time of maximum L-Dopa plasma concentration was measured in mouse ofter oral administration of the compound; conditions: in vivo
[6] = system: Rattus norvegicus; assay: Peak plasma concentration expresses the ability of compound for the release of L-Dopa in the plasma of rat after oral administration of 0.5 mmol/kg; conditions: in vivo
[7] = system: Rattus norvegicus; assay: Peak plasma concentration expresses the ability of compound for the release of dopamine in the plasma of rat after oral administration of 0.5 mmol/kg; conditions: in vivo
[8] = Peak plasma concentration expresses the ability of compound for the release of L-Dopa in the plasma of monkey after oral administration of 0.5 mmol/kg; conditions: simiiformes, in vivo
[9] = Peak plasma concentration expresses the ability of compound for the release of dopamine in the plasma of monkey after oral administration of 0.5 mmol/kg; conditions: simiiformes, in vivo
[10] = system: Mus musculus; assay: Peak plasma concentration expresses the ability of compound for the release of L-Dopa in the plasma of mouse after oral administration of 0.5 mmol/kg; conditions: in vivo

Row | Compound | Cmax [1] | T max [2] [h] | T max [3] [h] | T max [4] | T max [5] [h] | Cmax [6] [nM ml-1] | Cmax [7] [nM ml-1] | Cmax [8] [nM ml-1] | Cmax [9] [nM ml-1] | Cmax [10] [nM ml-1]
1 | CCCCCCCCCCCCCCCC(=O)OCC(COC(=O)CCCCCCCCCCCCCCC)OC(=O)C(N)Cc1ccc(O)c(O)c1 (centres undefined) | 1.6 nM ml-1 and 3.54 nM ml-1 | 1.83 | 3 | 4 h and 2.5 h | 2 | 24.6 | 17.1 | 18.3 | 6.1 | 
2 | N[C@@H](Cc1ccc(O)c(O)c1)C(=O)O [LEVODOPA] |  |  |  |  | 0.5 | 16.2 |  | 9.5 | 8.1 | 1.12
